From ChEMBL document CHEMBL1926535, “Novel pyridopyrazine and pyrimidothiazine derivatives as FtsZ inhibitors” (Bioorg Med Chem, 2011)
≈ marks a conversion by molar mass, not a printed value.

Key:
Vero = test: Cytotoxicity against african green monkey Vero cells after 72 hrs by celltiter-glo assay; format: cell-based; conditions: chlorocebus sabaeus
Outline: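 Vero cells grown in culture with compound across a 10-point dose-response curve. CC50 is extrapolated as the concentration that inhibits cell growth by 50%. Each compound was assayed at least three times.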

[1] = target: T1, Cell division protein FtsZ (Mycobacterium tuberculosis, UniProt P9WN95); test: Inhibition of Mycobacterium tuberculosis FtsZ polymerization expressed in Escherichia coli by light scattering assay
T1 sequence (P9WN95 whole entry): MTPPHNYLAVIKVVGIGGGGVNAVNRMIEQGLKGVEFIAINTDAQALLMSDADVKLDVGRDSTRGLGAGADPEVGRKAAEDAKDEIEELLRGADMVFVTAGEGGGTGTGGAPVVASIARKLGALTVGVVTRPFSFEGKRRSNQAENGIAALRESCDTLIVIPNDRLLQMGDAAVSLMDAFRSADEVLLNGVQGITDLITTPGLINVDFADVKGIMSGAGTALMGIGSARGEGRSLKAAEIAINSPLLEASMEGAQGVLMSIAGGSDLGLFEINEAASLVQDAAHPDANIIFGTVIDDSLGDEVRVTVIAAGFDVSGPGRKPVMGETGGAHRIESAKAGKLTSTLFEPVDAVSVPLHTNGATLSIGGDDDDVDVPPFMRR
Outline: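 Mtb FtsZ polymerization assay with each compound run at least three times. IC50 is the concentration that inhibits polymerization by 50%, reported as mean ± standard deviation.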

[2] = test system: Mycobacterium tuberculosis; test: Antituberculosis activity against Mycobacterium tuberculosis H37Rv ATCC 27294 after 7 days using alamar blue assay; format: functional; conditions: 168 h
Outline: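 Strain H37Rv growth measured over a 10-point dose-response curve. IC90, the concentration inhibiting bacterial growth by 90%, is extrapolated from the curve.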

[3] = Inhibition of purified bovine tubulin polymerization by light scattering assay; set-up: species or system Bos taurus
Outline: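 Tubulin polymerization assay. IC50 is the concentration that inhibits polymerization by 50%. Each compound was analyzed at least three times, reported as mean ± standard deviation.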

[4] = test system: Mycobacterium tuberculosis; test: Antituberculosis activity against Mycobacterium tuberculosis H37Ra ATCC 25177 after 6 days using alamar blue dye by broth microdilution assay; format: functional; conditions: H37Ra ATCC 25177, 144 h
Outline: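 Strain H37Ra in a colorimetric Alamar blue broth microdilution assay using duplicate two-fold serial dilutions of drug.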

[5] = target: T2, Cell division protein FtsZ (Mycobacterium tuberculosis) (UniProt P9WN95); test: Inhibition of Mycobacterium tuberculosis FtsZ polymerization expressed in Escherichia coli at 100 uM by light scattering assay
T2 sequence (whole entry): T1 sequence (P9WN95 whole entry)

Bos taurus = species: Bos taurus; test: Inhibition of purified bovine tubulin polymerization at 100 uM by light scattering assay
[6] = test system: Mycobacterium tuberculosis; test: Antitubercular activity against Mycobacterium tuberculosis infected in interferon-gamma-gene-disrupted C57BL/6 mouse model assessed as reduction in bacterial load in lung at 10 mg/kg, po administered daily measured after 9 days; format: functional
Outline: (§1)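 Interferon-γ gene-disrupted C57BL/6 (GKO) mice infected with M. tuberculosis. Compound given at 10 mg/kg in 0.5% methyl cellulose by daily gavage for 9 days. Read-out is the reduction in bacterial load (Log10 CFU) in lungs or spleen versus untreated controls, with significance judged by P value (0.05 threshold).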

[7] = test system: Mycobacterium tuberculosis; test: Antitubercular activity against Mycobacterium tuberculosis infected in interferon-gamma-gene-disrupted C57BL/6 mouse model assessed as reduction in bacterial load in spleen at 10 mg/kg, po administered daily measured after 9 days; format: functional; outline: as §1
[8] = test system: Mycobacterium tuberculosis; test: Antitubercular activity against Mycobacterium tuberculosis infected in interferon-gamma-gene-disrupted C57BL/6 mouse model assessed as reduction in bacterial load in spleen at 10 mg/kg, po administered daily; format: functional; outline: as §1
[9] = test system: Mycobacterium tuberculosis; test: Antitubercular activity against Mycobacterium tuberculosis infected in interferon-gamma-gene-disrupted C57BL/6 mouse model assessed as reduction in bacterial load in lung at 10 mg/kg, po administered daily; format: functional; outline: as §1
Mus musculus [10] = test: Toxicity in C57BL/6 mouse model assessed as adverse event at 100 mg/kg administered via gavage; format: organism-based; set-up: dose 100 mg/kg; conditions: in vivo, po
Outline: (§2)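 Acute maximum tolerated dose study in C57BL/6 mice. Escalating oral gavage doses up to 300 mg/kg were given daily for 3 days, formulated in 0.5% methyl cellulose. Dosage was scaled back if mortality or adverse effects were observed.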

Mus musculus [11] = test: Toxicity in C57BL/6 mouse model assessed as lethality at 300 mg/kg administered via gavage; format: organism-based; set-up: dose 300 mg/kg; conditions: in vivo, po
Outline: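 Acute maximum tolerated dose study in C57BL/6 mice. Escalating doses up to 300 mg/kg were given daily for 3 days by gavage in 0.5% methyl cellulose, and doses were scaled back if mortality or adverse effects appeared.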

Mus musculus [12] = test: Toxicity in C57BL/6 mouse model assessed as adverse event at 30 mg/kg administered via gavage; format: organism-based; set-up: dose 30 mg/kg; conditions: in vivo, po; outline: as §2

| Compound | CC50 (Vero) [µM] | IC50 [1] [µM] | IC90 [2] [µM] | IC50 [3] [µM] | MIC [4] [µM] | inhibition [5] [%] | inhibition (Bos taurus) [%] | log10cfu [6] | log10cfu [7] | log10cfu [8] | log10cfu [9] | Activity (Mus musculus [10]) | Activity (Mus musculus [11]) | Activity (Mus musculus [12]) |
| --- | --- | --- | --- | --- | --- | --- | --- | --- | --- | --- | --- | --- | --- | --- |
| CCOC(=O)Nc1cc(NC(C)CCCN(CC)CC)c2nc(-c3ccccn3)c(-c3ccccn3)nc2n1 (stereo not given) | > 40 | 45.7 | > 100 | > 100 | 54 (≈ 28.5 µg/mL) | – | – | – | – | – | – | – | – | – |
| CCOC(=O)Nc1nc(NC(C)CCCN(CC)CC)c2c(n1)SC(c1ccccc1)C(c1ccccc1)=N2 (stereo not given) | > 40 | 46 | 21.7 | > 100 | 49 (≈ 26.8 µg/mL) | – | – | – | – | – | – | – | – | – |
| CCOC(=O)Nc1cc(NCCN(CC)CC)c2nc(-c3cccs3)c(-c3cccs3)nc2n1 | 6.3 | 21 | 0.92 | > 100 | ≤ 7.9 | – | – | – | – | – | – | – | – | – |
| CCOC(=O)Nc1cc(NC(C)CCCN(CC)CC)c2nc(-c3ccco3)c(-c3ccco3)nc2n1 (stereo not given) | > 40 | 26.8 | 7 | > 100 | 3.6 (≈ 1.82 µg/mL) | – | – | – | – | – | – | – | – | – |
| CCN(CC)CCCC(C)Nc1cc(N)nc2nc(-c3cccs3)c(-c3cccs3)nc12 (stereo not given) | 5.9 | 29.5 | 4.1 | > 100 | 17 (≈ 7.93 µg/mL) | – | – | – | – | – | – | – | – | – |
| CCOC(=O)Nc1cc(NCCCCN(CC)CC)c2nc(-c3cccs3)c(-c3cccs3)nc2n1 | > 40 | – | > 100 | > 100 | 0.23 (≈ 0.121 µg/mL) | 64 | – | – | – | – | – | – | – | – |
| CCOC(=O)Nc1cc(NC(C)CCCN(CC)CC)c2nc(C)c(C)nc2n1 (stereo not given) | > 40 | > 100 | > 100 | > 100 | > 290 | – | – | – | – | – | – | – | – | – |
| CCOC(=O)Nc1cc(NCCCCN(CC)CC)c2nc(-c3ccccc3)c(-c3ccccc3)nc2n1 | 1.8 | 52 | < 0.19 | – | 0.24 (≈ 0.123 µg/mL) | – | 40 | – | – | – | – | – | – | – |
| CCOC(=O)Nc1cc(NCCN(C)C)c2nc(-c3cccs3)c(-c3cccs3)nc2n1 | 1.6 | 27.3 | < 0.19 | > 100 | 1.1 (≈ 0.515 µg/mL) | – | – | – | – | – | – | – | – | – |
| CCOC(=O)Nc1nc(NCCCCN(CC)CC)c2c(n1)SC(c1ccccc1)C(c1ccccc1)=N2 (stereo not given) | > 40 | 46.2 | 18 | 69.7 | 52 (≈ 27.7 µg/mL) | – | – | – | – | – | – | – | – | – |
| CCOC(=O)Nc1cc(NCCN(C)C)c2nc(-c3ccco3)c(-c3ccco3)nc2n1 | 37 | 34.1 | 29 | > 100 | ≤ 7 | – | – | – | – | – | – | – | – | – |
| CCOC(=O)Nc1cc(NC(C)CCCN(CC)CC)c2nc(-c3cccs3)c(-c3cccs3)nc2n1 (stereo not given) | > 40 | 34.3 | < 0.19 | > 100 | 0.43 (≈ 0.232 µg/mL) | – | – | 0.51 | 0.58 | – | – | – | – | – |
| CCOC(=O)Nc1cc(NCCN(CC)CC)c2nc(-c3ccco3)c(-c3ccco3)nc2n1 | 5.5 | 34.8 | > 100 | > 100 | 8.7 (≈ 4.04 µg/mL) | – | – | – | – | – | – | – | – | – |
| CCOC(=O)Nc1cc(NCCN(CC)CC)c2nc(-c3ccccc3)c(-c3ccccc3)nc2n1 | 2.7 | – | 0.38 | > 100 | 1.7 (≈ 0.824 µg/mL) | 59 | – | – | – | – | – | – | – | – |
| CCOC(=O)Nc1nc(NC(C)CCCN(CC)CC)c2nc(-c3ccccc3)c(-c3ccccc3)nc2n1 (stereo not given) | – | 38.1 | 1.9 | – | 3.8 (≈ 2.01 µg/mL) | – | 24 | – | – | – | – | – | – | – |
| CCOC(=O)Nc1cc(NCCCCN(CC)CC)c2nc(-c3ccco3)c(-c3ccco3)nc2n1 | > 40 | 16.4 | > 100 | 41 | 3.6 (≈ 1.77 µg/mL) | – | – | – | – | – | – | – | – | – |
| CCOC(=O)Nc1cc(NC(C)CCCN(CC)CC)c2nc(CC)c(CC)nc2n1 (stereo not given) | > 40 | > 100 | > 50 | > 100 | > 290 | – | – | – | – | – | – | – | – | – |
| CCOC(=O)Nc1cc(NCCN(C)C)c2nc(-c3ccccc3)c(-c3ccccc3)nc2n1 | 0.7 | 54.6 | < 0.19 | > 100 | ≤ 7.6 | – | – | – | – | – | – | – | – | – |
| CCOC(=O)Nc1cc(NC(C)CCCN(CC)CC)c2nc(-c3ccccc3)c(-c3ccccc3)nc2n1 (stereo not given) | – | 34.2 | < 0.19 | > 100 | 0.47 (≈ 0.248 µg/mL) | – | – | – | – | 0.5 | 0.86 | Toxic | Toxic | Toxic |
| CCN(CC)CCCC(C)Nc1cc(N)nc2nc(-c3ccco3)c(-c3ccco3)nc12 (stereo not given) | 14 | 18.6 | > 100 | > 100 | 150 (≈ 65.2 µg/mL) | – | – | – | – | – | – | – | – | – |
